Source: ChEMBL document CHEMBL2412983, “Synthesis and evaluation of N⁸-acetylspermidine analogues as inhibitors of bacterial acetylpolyamine amidohydrolase” (Bioorg Med Chem, 2013)

Molecular target: not listed separately
Assay: Inhibition of N8-acetylspermidine deacetylase in rat liver subcellular extract
Conditions: read-out: Ki(app)

| Structure (SMILES) | Ki [nM] |
| --- | --- |
| NCCCNCCCCCC(=O)NO | 1 |

Molecular target: T1, Acetylpolyamine amidohydrolase (Mycoplana ramosa, UniProt Q48935)
T1 sequence (Q48935 whole entry): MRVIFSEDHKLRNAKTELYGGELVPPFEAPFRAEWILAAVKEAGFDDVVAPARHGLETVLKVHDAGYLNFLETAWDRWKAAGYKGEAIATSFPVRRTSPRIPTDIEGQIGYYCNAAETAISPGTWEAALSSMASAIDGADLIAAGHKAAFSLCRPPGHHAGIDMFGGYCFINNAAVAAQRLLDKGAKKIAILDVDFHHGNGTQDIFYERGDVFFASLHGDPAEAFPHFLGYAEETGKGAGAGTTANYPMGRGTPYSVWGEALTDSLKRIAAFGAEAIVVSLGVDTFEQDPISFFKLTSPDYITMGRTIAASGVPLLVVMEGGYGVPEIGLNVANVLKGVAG
Assay: Inhibition of Mycoplana ramosa APAH expressed in Escherichia coli BL21 (DE3) using BML-KI104 as substrate after 30 mins by fluorimetric assay
Conditions: not given
Summary of the method: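 Recombinant enzyme purified from E. coli, 250 nM, at 25 °C with 150 μM Fluor-de-Lys acetyl substrate and 0–100 mM inhibitor. Buffer was 25 mM Tris pH 8.2, 137 mM NaCl, 2.7 mM KCl, 1 mM MgCl2, with 100 μM TCEP only for the thiol compound. Stopped at 30 min with 100 μM M344 plus developer. Fluorescence (ex 355/em 460 nm) was read after 45 min. Each concentration was run in triplicate in separate experiments.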

| Structure (SMILES) | IC50 [µM] |
| --- | --- |
| CS(=O)(=O)CCCCCNCCCN | 10000 |
| NCCCNCCCCCS | 26 |
| NCCCNCCCCCC(=O)NO | 0.39 |
| CC(=O)CCCCCNCCCN | 160 |
| CC(=O)SCCCCCNCCCN | 1900 |
| COCC(=O)CCCCCNCCCN | 380 |
| NCCCNCCCCCB(O)O | 230 |
| NCCCNCCCCCC(=O)O | 1800 |
| NCCCNCCCCCC(=O)C(F)(F)F | 0.27 |
| CC(=O)SCC(=O)CCCCCNCCCN | 39 |
